# The source made the active and inactive calls. No cut-off for these calls is given here.
# How the values were obtained:
# [1] = Effect on HPRT mRNA expression in human SW480 cells at 100 uM incubated for 24 hrs by qPCR analysis relative to control; assay type: ADME, cell-based; settings: read-out: FC
# In short: (§1)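 SW480 cells at 1 × 10^6/mL were treated with inhibitor for 24 h. Total RNA was extracted with TRIzol and cDNA made by first-strand synthesis. SYBR green qPCR used human HPRT primers, with CT values normalised to GAPDH as internal reference. Performed in triplicate.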
# [2] = Drug level in human HCT-116 cells assessed as cell membrane bound compound level at 50 uM incubated for 6 hrs at 4 degC in presence of DMEM media with 10% FBS; assay type: ADME, cell membranes; settings: hct-116, 6 h
# In short: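 Cells were incubated with 50 μM compound for 6 h in 5 mL DMEM with 10% FBS, at 37 °C or at 4 °C. Cell-bound compound was quantified by a previously described method and expressed as nmol per million cells. The 4 °C incubation was used to estimate binding to the cell membrane through nonspecific association.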
# [3] = system: SW480; test: Effect on E-cadherin-bound beta-catenin levels in human SW480 cells at 2 to 8 uM incubated for 24 hrs by Western blot analysis; assay type: functional, cell-based; settings: dose 2-8 µM
# In short: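 SW480 cells at 1 × 10^6 cells/mL were treated with a range of inhibitor concentrations for 24 h. Cells were lysed in Tris/NaCl/NP-40/deoxycholate/SDS buffer with protease inhibitors. Lysates were run on 8% SDS-PAGE and blotted to nitrocellulose. Blots were probed overnight at 4 °C for total β-catenin (mostly the E-cadherin-bound pool), active β-catenin (dephosphorylated S37/T41), cyclin D1, c-myc and β-tubulin. Detection used infrared secondary antibodies. Duplicate.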
# [4] = Effect on HPRT mRNA expression in human SW480 cells at 1 uM incubated for 24 hrs by qPCR analysis relative to control; assay type: ADME, cell-based; settings: read-out: FC; in short: as §1
# [5] = Effect on HPRT mRNA expression in human SW480 cells at 8 uM incubated for 24 hrs by qPCR analysis relative to control; assay type: ADME, cell-based; settings: read-out: FC; in short: as §1
smiles,measurement,setting,value
Cl.Cl.O=C(Nc1ccc(O[C@@H]2CCNC2)c(-c2cccc(-c3nn[nH]n3)c2)c1)c1ccc(O[C@H]2CCNC2)c(-c2ccc(F)c(F)c2)c1,fold induction at 100 µM,[1],0.969
same,Drug uptake,[2],77%
Cl.Cl.O=C(Nc1ccc(O[C@H]2CCNC2)c(-c2ccc(F)cc2)c1)c1ccc(O[C@H]2CCNC2)c(-c2ccc3ccsc3c2)c1,Activity,[3],inactive
same,fold induction at 1 µM,[4],1.09
Cc1cc(F)ccc1-c1cc(NC(=O)c2ccc(O[C@H]3CCNC3)c(-c3ccc(F)c(F)c3)c2)ccc1O[C@H]1CCNC1.Cl.Cl,fold induction at 8 µM,[5],0.124

# From ChEMBL document CHEMBL4680104, “Structure-Based Optimization of Small-Molecule Inhibitors for the β-Catenin/B-Cell Lymphoma 9 Protein-Protein Interaction” (J Med Chem, 2018)
